High-throughput results deposited in PubChem BioAssay by several laboratories.
Rows were chosen to be rich in hits. Some 3.5% of all compounds tested hit in one or more screens of this group.
KLK5 inh = kallikrein 5 (human) inhibition; 210,000 compounds, 0.59% hits; Q9Y337; recombinant hK5, fluorogenic AMC substrate cleavage; AID 873; inhibition, % at 5 µM;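 active = inhibition of 40% or more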
STAT3 act-1 = STAT3 signaling activation | U3A cells, IL-6 STAT3-luciferase reporter, luminescence; 100% = signal with IL-6 EC80 alone | activation (% of control), % at 5.6 µM | 190,000 compounds, 0.91% hits;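 active = activation above the screen-wide mean of compound activation plus 3 SD, cut at about 130% in these data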
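Material: STAT3-luciferase reporter U3A cells; Probe or stimulus: IL-6 (33 ng/mL); Incubation: compound pre-incubation 1 h before IL-6, then 6 h stimulation at 37 °C; Technique: luminescence from STAT3-driven luciferase reporter; Evaluation: % activation versus median of IL-6-stimulated wells; Controls: IL-6-only high control.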
thrombin 1536 = blocks human thrombin protease activity. P00734. alpha-thrombin, Boc-VPR-AMC fluorogenic substrate cleavage. inhibition, % at 5 µM. 220,000 compounds, 0.26% hits. AID 1046;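 active = inhibition at or above 40%; inactive = inhibition below 40%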
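Material: human alpha-thrombin enzyme / Medium: pH 7.5 Tris (50 mM) with NaCl 150 mM, Tween 20 0.05% / Compound: single-point dosing at 5 µM, 0.2% DMSO / Incubation: enzyme reaction carried out at room temperature / Detection: AMC fluorescence, 355/460 nm / Read-out basis: percent inhibition scaled between no-compound controls and no-enzyme blanks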
FXIa inh = factor XIa (human) inhibition; P03951; purified FXIa, Boc-Glu-Ala-Arg-AMC fluorogenic substrate; inhibition, % at 5 µM; 220,000 compounds, 0.14% hits; AID 798;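 active = inhibition of at least 40%; inactive = inhibition below 40%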;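 also: fluorescence of freed AMC excited at 355 nm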
Target sequence (P03951 19-387 limits assumed): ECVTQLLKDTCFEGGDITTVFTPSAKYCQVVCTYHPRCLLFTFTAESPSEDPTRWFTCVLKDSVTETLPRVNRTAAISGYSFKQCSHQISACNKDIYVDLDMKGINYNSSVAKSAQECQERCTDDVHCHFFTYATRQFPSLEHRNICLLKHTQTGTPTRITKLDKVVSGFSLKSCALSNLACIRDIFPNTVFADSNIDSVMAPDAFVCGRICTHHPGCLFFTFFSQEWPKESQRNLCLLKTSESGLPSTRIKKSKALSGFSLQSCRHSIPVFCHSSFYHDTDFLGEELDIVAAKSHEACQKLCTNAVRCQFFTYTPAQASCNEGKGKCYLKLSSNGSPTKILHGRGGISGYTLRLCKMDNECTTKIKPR
Target sequence (P03951 388-625 limits assumed): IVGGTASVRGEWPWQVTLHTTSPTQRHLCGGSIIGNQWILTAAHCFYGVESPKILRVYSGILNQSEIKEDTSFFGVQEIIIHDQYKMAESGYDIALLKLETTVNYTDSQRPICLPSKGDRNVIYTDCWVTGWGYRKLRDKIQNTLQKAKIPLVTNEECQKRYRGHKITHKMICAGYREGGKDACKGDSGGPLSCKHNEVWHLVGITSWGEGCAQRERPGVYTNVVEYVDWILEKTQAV
FXIIa inh = blocks human coagulation factor XIIa protease activity; P00748; purified FXIIa, Boc-QGR-AMC fluorogenic substrate, 2 h; inhibition, % at 5 µM; 220,000 compounds, 0.3% hits; AID 800; in the data active = inhibition above about 40%
AHR activator = human AHR activation; P35869; AHR-responsive luciferase reporter cells, luminescence; activation, % at 5 µM; 320,000 compounds, 2.5% hits; AID 2796; in the data active = activation above about 47%
STAT3 act-2 = STAT3 activation, confirmation assay. potentiation (% of control), % at 5.7 µM. 1,200 compounds, 64% hits. U3A STAT3-luciferase reporter, IL-6 potentiation, luminescence; U3A cells lack STAT1; 100 means same as IL-6 alone. shares compounds with STAT3 act-1. AID 1267;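 active = percent activation of the STAT3 luciferase reporter above a set limit taken from the earlier primary screen, cut at about 130% in these data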
NFkB act STAT3ct = NF-kappaB activation in STAT3 activator counter-screen; activation (% of control), % at 5.7 µM; shares compounds with STAT3 act-1; AID 1309; human cells, NF-kappaB reporter activation; 1,200 compounds, 11% hits; in the data active = activation above about 120%;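 also: reporter induced by TNF-alpha stimulation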
STAT1 act = counter-screen for STAT3 activators: STAT1 activation. NIH 3T3 STAT1-luciferase reporter, IFN-gamma, luminescence. 1,200 compounds, 13% hits. AID 1318. shares compounds with STAT3 act-1. activation (% of control), % at 5.7 µM;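 active = activation above the solvent-only control well mean plus 3 SD, set per screening run, cut at about 120% in these data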
Of the large screens only hits and unclear results are named; the others gave an inactive call (follow-up assays come after a bar, where shown).

CCC(CO)Oc1cc(NC(=O)c2ccccc2[N+](=O)[O-])c2ncn(C(C)C)c2c1 (stereo unspecified)	none (no result: KLK5 inh, STAT3 act-1, thrombin 1536, FXIa inh, FXIIa inh)
COc1ccc(OC)c(NC(=O)Nc2ccc(O)c3ccccc23)c1	AHR activator 48.6 (no result: KLK5 inh, STAT3 act-1, thrombin 1536, FXIa inh, FXIIa inh)
O=C(Nc1ccccc1Br)C1CC(=O)N(c2ccc3c4c(cccc24)CC3)C1 (stereo unspecified)	none
CC(=O)c1c(-c2ccc(C)cc2)nc2c3ccccc3ccn12	STAT3 act-1 142, AHR activator 59 | STAT3 act-2 143 | NFkB act STAT3ct inactive | STAT1 act inactive
c1ccc2sc(Sc3ncnc4sccc34)nc2c1	STAT3 act-1 151.5, AHR activator 49.0 | STAT3 act-2 159.3 | NFkB act STAT3ct inactive | STAT1 act inactive
Cc1ccc(C(=O)NC(=S)NCc2cccnc2)cc1C	none
COc1ccc(S(=O)(=O)NNC(=O)c2cccs2)cc1	none
COC(=O)c1sccc1NC(=O)Nc1cccc(F)c1	STAT3 act-1 150 | STAT3 act-2 inactive | NFkB act STAT3ct 121 | STAT1 act 135
C/C(=N/Nc1nc(-c2ccccc2)cc(-c2ccccc2)n1)c1ccc(N)cc1	none (no result: AHR activator)
Cc1sc2nc(-c3cccs3)oc(=O)c2c1C	none (no result: KLK5 inh, STAT3 act-1, thrombin 1536, FXIa inh, FXIIa inh)
CCCc1cc(=O)n2[nH]c(C)nc2n1	STAT3 act-1 152.6 | STAT3 act-2 inactive | NFkB act STAT3ct inactive | STAT1 act inactive
COc1ccc(Nc2nc(-c3cc4cccc(OC)c4oc3=O)cs2)cc1	none
Cc1ccccc1/C=C1\CCCc2ccccc2C1=O	none
Cc1cccc(NC(=O)C(C)Oc2ccc(C)nc2[N+](=O)[O-])c1 (stereo unspecified)	none (no result: KLK5 inh, STAT3 act-1, thrombin 1536, FXIa inh, FXIIa inh)
O=C(Cc1cscn1)c1ccc(O)cc1O	STAT3 act-1 146 | STAT3 act-2 inactive | NFkB act STAT3ct inactive | STAT1 act inactive
O=C1C=C(c2ccc(C(=O)O)c(Cl)c2)C[C@@H](c2ccc3c(c2)OCO3)C1	none (no result: KLK5 inh, STAT3 act-1, thrombin 1536, FXIa inh, FXIIa inh)
COc1ccc(Cl)cc1NC(=O)C1CCCO1 (stereo unspecified)	none
CCOC(=O)/C(N=Nc1ccc2c(c1)OCO2)=C(\C)O	none
CC(=O)Nc1cccc(C(=O)NC(C)c2ccc(S(N)(=O)=O)cc2)c1 (stereo unspecified)	STAT3 act-1 147.8 | STAT3 act-2 inactive | NFkB act STAT3ct inactive | STAT1 act inactive
Cc1ccc(CC(=O)Nc2nc3c(s2)CCCC3)cc1	STAT3 act-1 141 | STAT3 act-2 137 | NFkB act STAT3ct inactive | STAT1 act inactive
O=C(COc1ccc(-c2ccccc2)cc1)NNC(=O)NC1CCCCC1	none
Cc1noc(C)c1S(=O)(=O)N(CC(=O)N1CCn2c1nc1ccccc12)c1ccc(C(C)C)cc1	STAT3 act-1 149 | STAT3 act-2 138 | NFkB act STAT3ct inactive | STAT1 act inactive
COc1ccc(C2CC3(CC(C)(C)NC(SC)=N3)Oc3cc(O)cc(C)c32)cc1 (stereo unspecified)	STAT3 act-1 537 | STAT3 act-2 382 | NFkB act STAT3ct inactive | STAT1 act 127
COc1ccc(-c2nc(-c3ccccn3)no2)cc1	none
CCOC(=O)/C=C1\SCC(=O)N1CC(=O)Nc1cccc(F)c1	none (no result: KLK5 inh)
CCOc1ccc(C(=O)c2cc([N+](=O)[O-])ccc2N2CCOCC2)cc1	STAT3 act-1 166 | STAT3 act-2 inactive | NFkB act STAT3ct 165 | STAT1 act 132
COc1ccc(-c2cc(=O)c3cc(C)ccc3[nH]2)cc1	none
CSc1nncn1/N=C/c1ccc([N+](=O)[O-])cc1	none (no result: FXIIa inh)
Cc1[nH]nc(N=Cc2c(O)n(C)c(=O)n(C)c2=O)c1-c1ccccc1	none (no result: KLK5 inh, STAT3 act-1, thrombin 1536, FXIa inh, FXIIa inh)
CCCC(=O)Nc1ccc(Oc2ccc(NC(=O)CCC)cc2)cc1	none
COC(=O)c1cc2ccsc2n1CC(=O)Nc1cc(Cl)ccc1OC	STAT3 act-1 152 | STAT3 act-2 147 | NFkB act STAT3ct inactive | STAT1 act inactive
CCc1nnc(NS(=O)(=O)c2ccc(N/C=C(\C=O)c3nc4cc(Cl)ccc4o3)cc2)s1	STAT3 act-1 149 | STAT3 act-2 135 | NFkB act STAT3ct inactive | STAT1 act inactive
O=C(Nc1nnc(CC(=O)N2CCOCC2)s1)c1cccs1	STAT3 act-1 147 | STAT3 act-2 inactive | NFkB act STAT3ct inactive | STAT1 act inactive
COc1ccccc1Nc1nc(C)cc(C)c1C(N)=O	none
O=C(NC(=S)N1CCCc2ccccc21)c1ccccc1	STAT3 act-1 167 | STAT3 act-2 149 | NFkB act STAT3ct inactive | STAT1 act inactive
OCCCCNCc1cc(Br)ccc1OCc1ccccc1	none
Cc1ccc(C(=O)Nc2ccc3cn[nH]c3c2)cc1S(=O)(=O)N1CCCCC1	STAT3 act-1 143, AHR activator 55 | STAT3 act-2 139 | NFkB act STAT3ct inactive | STAT1 act 142
Cc1ccc(S(=O)(=O)Nc2cc(C(C(=O)OC(C)C)C(=O)C(F)(F)F)c(O)c3ccccc23)c(C)c1 (stereo unspecified)	STAT3 act-1 138, AHR activator 48 | STAT3 act-2 inactive | NFkB act STAT3ct inactive | STAT1 act inactive
CC1=C(C(=O)Nc2cccc(C)c2C)C(c2cccs2)NC(=S)N1 (stereo unspecified)	none
Cc1ccc(C2NC(=O)c3c(sc(C)c3C)N2)c(O)c1 (stereo unspecified)	STAT3 act-1 158, AHR activator 49 | STAT3 act-2 159 | NFkB act STAT3ct inactive | STAT1 act inactive
O=C(Nc1cc(-c2nc3ccccc3s2)ccc1Cl)c1ccc2c(c1)OCO2	STAT3 act-1 138 | STAT3 act-2 137 | NFkB act STAT3ct inactive | STAT1 act 127
O=S(=O)(NCC(c1ccco1)N1CCCCC1)c1ccccc1C(F)(F)F (stereo unspecified)	none (no result: KLK5 inh, STAT3 act-1, thrombin 1536, FXIa inh, FXIIa inh)
Cc1ccc(NP(=O)(c2ccc(N(C)C)cc2NC(=O)c2cccs2)N2CCOCC2)cc1 (stereo unspecified)	STAT3 act-1 139, AHR activator 59 | STAT3 act-2 135 | NFkB act STAT3ct inactive | STAT1 act inactive
Cc1ccc(NC(=O)c2c(Cl)n(C)c3ccccc23)cc1	STAT3 act-1 170 | STAT3 act-2 190 | NFkB act STAT3ct 123 | STAT1 act 132
